Results published in ChEMBL document CHEMBL1641387, “Antiproliferative effects of saponins from the roots of Platycodon grandiflorum on cultured human tumor cells” (J Nat Prod, 2010).
Calls of active or inactive are those of the source. The rule behind the calls is not given here.

What was measured:
Assay type in all cases: functional, cell-based
[1] = (§1) Antiproliferative activity against human HCT15/CL02 cells after 48 hrs by sulforhodamine B assay; conditions: HCT-15, 48 h
Outline: (§2)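 Cells kept in RPMI1640 with 5% FBS at 37 °C, 5% CO2. HCT15/CL02 is a line derived from HCT15 by stepwise doxorubicin exposure. Cells seeded and left 24 h to attach, then exposed continuously for 48 h to serially diluted saponins. Fixed with cold 10% TCA, 1 h at 4 °C, stained with 0.4% SRB, dye solubilized in 10 mM Tris (pH 10.5), absorbance at 520 nm. Each run in triplicate; IC50 by nonlinear regression, mean ± SD of three independent experiments.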

HCT-15 [2] = assay: Antiproliferative activity against human HCT15 cells after 48 hrs by sulforhodamine B assay; conditions: for IC50: HCT-15, 48 h; outline: as §2
[3] = (§3) Antiproliferative activity against human MESSA cells after 48 hrs by sulforhodamine B assay; conditions: MES-SA; outline: as §2
[4] = (§4) Antiproliferative activity against human MESSA/DX5 cells after 48 hrs by sulforhodamine B assay; conditions: MES-SA/Dx5, 48 h; outline: as §2
HCT-15 [5] = assay: as §1; outline: as §2
MES-SA = assay: as §3; outline: as §2
MES-SA/Dx5 = assay: as §4; outline: as §2

SMILES	IC50 (HCT-15 [2]) [µM]	IC50 [1] [µM]	IC50 [3] [µM]	IC50 [4] [µM]	Activity (HCT-15 [5])	Activity (HCT-15 [2])	Activity (MES-SA)	Activity (MES-SA/Dx5)
CC(=O)O[C@H]1[C@@H](O)[C@H](O[C@H]2[C@H](OC(=O)[C@]34CCC(C)(C)C[C@H]3C3=CC[C@@H]5[C@@]6(C)C[C@H](O)[C@H](O[C@@H]7O[C@H](CO)[C@@H](O)[C@H](O)[C@H]7O)[C@@](C)(CO)[C@@H]6CC[C@@]5(C)[C@]3(C)C[C@H]4O)OC[C@H](O)[C@@H]2O)O[C@@H](C)[C@@H]1O[C@@H]1OC[C@@H](O)[C@H](O[C@@H]2OC[C@](O)(CO)[C@H]2O)[C@H]1O	6.7	> 10	3.6	4.2	–	–	–	–
CC(=O)O[C@H]1[C@H](O[C@H]2[C@H](OC(=O)[C@]34CCC(C)(C)C[C@H]3C3=CC[C@@H]5[C@@]6(C)C[C@H](O)[C@H](O[C@@H]7O[C@H](CO)[C@@H](O)[C@H](O[C@@H]8O[C@H](CO)[C@@H](O)[C@H](O)[C@H]8O)[C@H]7O)[C@@](C)(CO)[C@@H]6CC[C@@]5(C)[C@]3(C)C[C@H]4O)OC[C@H](O)[C@@H]2O)O[C@@H](C)[C@H](O[C@@H]2OC[C@@H](O)[C@H](O[C@@H]3OC[C@](O)(CO)[C@H]3O)[C@H]2O)[C@H]1O	3.6	5.8	3.3	3.4	–	–	–	–
C[C@@H]1O[C@@H](O[C@H]2[C@H](OC(=O)[C@]34CCC(C)(C)C[C@H]3C3=CC[C@@H]5[C@@]6(C)C[C@H](O)[C@H](O[C@@H]7O[C@H](CO)[C@@H](O)[C@H](O[C@@H]8O[C@H](CO)[C@@H](O)[C@H](O)[C@H]8O)[C@H]7O)C(CO)(CO)[C@@H]6CC[C@@]5(C)[C@]3(C)C[C@H]4O)OC[C@H](O)[C@@H]2O)[C@H](O)[C@H](O)[C@H]1O[C@@H]1OC[C@@H](O)[C@H](O)[C@H]1O	–	–	–	–	Active	Active	Active	Active
CC(=O)O[C@H]1[C@@H](O)[C@H](O[C@H]2[C@H](OC(=O)[C@]34CCC(C)(C)C[C@H]3C3=CC[C@@H]5[C@@]6(C)C[C@H](O)[C@H](O[C@@H]7O[C@H](CO)[C@@H](O)[C@H](O[C@@H]8O[C@H](CO)[C@@H](O)[C@H](O)[C@H]8O)[C@H]7O)[C@@](C)(CO)[C@@H]6CC[C@@]5(C)[C@]3(C)C[C@H]4O)OC[C@H](O)[C@@H]2O)O[C@@H](C)[C@@H]1O[C@@H]1OC[C@@H](O)[C@H](O[C@@H]2OC[C@](O)(CO)[C@H]2O)[C@H]1O [2'OACETYLPOLYGALACIN D2]	3.6	5.9	3.4	3.4	–	–	–	–
COc1cc([C@@H]2c3cc4c(cc3[C@@H](O[C@@H]3O[C@@H]5CO[C@@H](C)O[C@H]5[C@H](O)[C@H]3O)[C@H]3COC(=O)[C@H]23)OCO4)cc(OC)c1O [ETOPOSIDE]	1.6	> 10	0.3	> 10	–	–	–	–
C[C@@H]1O[C@@H](O[C@H]2[C@H](OC(=O)[C@]34CCC(C)(C)C[C@H]3C3=CC[C@@H]5[C@@]6(C)C[C@H](O)[C@H](O[C@@H]7O[C@H](CO)[C@@H](O)[C@H](O[C@@H]8O[C@H](CO)[C@@H](O)[C@H](O)[C@H]8O)[C@H]7O)[C@@](C)(CO)[C@@H]6CC[C@@]5(C)[C@]3(C)C[C@H]4O)OC[C@H](O)[C@@H]2O)[C@H](O)[C@H](O)[C@H]1O[C@@H]1OC[C@@H](O)[C@H](O[C@@H]2OC[C@](O)(CO)[C@H]2O)[C@H]1O [POLYGALACIN D2]	3.8	5.8	2.6	3.4	–	–	–	–

Second part, led by results:

IC50 (HCT-15 [2]) [µM]	SMILES	IC50 [1] [µM]	IC50 [3] [µM]	IC50 [4] [µM]	Activity (HCT-15 [5])	Activity (HCT-15 [2])	Activity (MES-SA)	Activity (MES-SA/Dx5)
3.4	CC(=O)O[C@H]1[C@@H](O)[C@H](O[C@H]2[C@H](OC(=O)[C@]34CCC(C)(C)C[C@H]3C3=CC[C@@H]5[C@@]6(C)C[C@H](O)[C@H](O[C@@H]7O[C@H](CO)[C@@H](O)[C@H](O)[C@H]7O)C(CO)(CO)[C@@H]6CC[C@@]5(C)[C@]3(C)C[C@H]4O)OC[C@H](O)[C@@H]2O)O[C@@H](C)[C@@H]1O[C@@H]1OC[C@@H](O)[C@H](O[C@@H]2OC[C@](O)(CO)[C@H]2O)[C@H]1O	4.2	2.3	2.2	–	–	–	–
> 10	CC(=O)O[C@H]1[C@H](O[C@H]2[C@H](OC(=O)[C@]34CCC(C)(C)C[C@H]3C3=CC[C@@H]5[C@@]6(C)C[C@H](O)[C@H](O[C@@H]7O[C@H](CO)[C@@H](O)[C@H](O)[C@H]7O)[C@@](C)(CO)[C@@H]6CC[C@@]5(C)[C@]3(C)C[C@H]4O)OC[C@H](O)[C@@H]2O)O[C@@H](C)[C@H](O[C@@H]2OC[C@@H](O)[C@H](O[C@@H]3OC[C@](O)(CO)[C@H]3O)[C@H]2O)[C@H]1O	> 10	6.3	6.2	–	–	–	–
3.4	CC(=O)O[C@H]1[C@H](O[C@H]2[C@H](OC(=O)[C@]34CCC(C)(C)C[C@H]3C3=CC[C@@H]5[C@@]6(C)C[C@H](O)[C@H](O[C@@H]7O[C@H](CO)[C@@H](O)[C@H](O)[C@H]7O)C(CO)(CO)[C@@H]6CC[C@@]5(C)[C@]3(C)C[C@H]4O)OC[C@H](O)[C@@H]2O)O[C@@H](C)[C@H](O[C@@H]2OC[C@@H](O)[C@H](O[C@@H]3OC[C@](O)(CO)[C@H]3O)[C@H]2O)[C@H]1O [3'O-ACETYLPLATYCODIN D]	4.1	2.3	2.2	–	–	–	–
9.6	C[C@@H]1O[C@@H](O[C@H]2[C@H](OC(=O)[C@]34CCC(C)(C)C[C@H]3C3=CC[C@@H]5[C@@]6(C)C[C@H](O)[C@H](O[C@@H]7O[C@H](CO)[C@@H](O)[C@H](O[C@@H]8O[C@H](CO)[C@@H](O)[C@H](O)[C@H]8O)[C@H]7O)C(CO)(CO)[C@@H]6CC[C@@]5(C)[C@]3(C)C[C@H]4O)OC[C@H](O)[C@@H]2O)[C@H](O)[C@H](O)[C@H]1O[C@@H]1OC[C@@H](O)[C@H](O[C@@H]2OC[C@](O)(CO)[C@H]2O)[C@H]1O [PLATYCODIN D2]	5.7	3.5	5.2	–	–	–	–
5.7	C[C@@H]1O[C@@H](O[C@H]2[C@H](OC(=O)[C@]34CCC(C)(C)C[C@H]3C3=CC[C@@H]5[C@@]6(C)C[C@H](O)[C@H](O[C@@H]7O[C@H](CO)[C@@H](O)[C@H](O)[C@H]7O)C(CO)(CO)[C@@H]6CC[C@@]5(C)[C@]3(C)C[C@H]4O)OC[C@H](O)[C@@H]2O)[C@H](O)[C@H](O)[C@H]1O[C@@H]1OC[C@@H](O)[C@H](O[C@@H]2OC[C@](O)(CO)[C@H]2O)[C@H]1O [PLATYCODIN D]	7.9	3.9	> 10	–	–	–	–
8.5	C[C@@H]1O[C@@H](O[C@H]2[C@H](OC(=O)[C@]34CCC(C)(C)C[C@H]3C3=CC[C@@H]5[C@@]6(C)C[C@H](O)[C@H](O[C@@H]7O[C@H](CO)[C@@H](O)[C@H](O)[C@H]7O)[C@@](C)(CO)[C@@H]6CC[C@@]5(C)[C@]3(C)C[C@H]4O)OC[C@H](O)[C@@H]2O)[C@H](O)[C@H](O)[C@H]1O[C@@H]1OC[C@@H](O)[C@H](O[C@@H]2OC[C@](O)(CO)[C@H]2O)[C@H]1O [POLYGALACIN D]	> 10	5	7.7	–	–	–	–
